The test system of data set [1] is RAW264.7. The data set is described as follows: Antiinflammatory activity against LPS-stimulated mouse RAW264.7 cells assessed as inhibition of nitric oxide production at 0.5 to 50 ug/ml pretreated for 4 hrs followed by challenge with 1 ug/mL LPS for 24 hrs by Griess reaction method relative to control.
The subject of data set [2] is RAW264.7. The data set is described as follows: Antiinflammatory activity against LPS-stimulated mouse RAW264.7 cells assessed as inhibition of IL-6 production at 0.5 to 50 ug/ml pretreated for 4 hrs followed by challenge with 1 ug/mL LPS for 48 hrs by ELISA relative to control. It is filed as functional, cell-based.
The subject of data set [3] is HEK293. The data set is described as follows: Antiinflammatory activity against LPS-stimulated NF-kappaB activated human HEK293 cells at 200 ug/ml pretreated for 4 hrs followed by challenge with LPS for 48 hrs by luciferase assay. Type of data set: functional, cell-based. The gist of the method: (§1)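 NF-κB reporter 293 cells grown in DMEM with 10% FBS, penicillin 100 U/mL and streptomycin 100 μg/mL. Compounds tested at 12.5, 25, 50, 100 and 200 μg/mL, added 4 h before stimulation with 1 μg/mL LPS for 48 h. Cells then washed twice in PBS (pH 7.4) and lysed in passive lysis buffer, and luciferase activity read.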

The subject of data set [4] is HEK293. The experiment in a line: Antiinflammatory activity against LPS-stimulated NF-kappaB activated human HEK293 cells at 50 ug/ml pretreated for 4 hrs followed by challenge with LPS for 48 hrs by luciferase assay. Type of data set: functional, cell-based. The gist of the method:
as §1

For data set [5], the system named is HEK293. The data set is described as follows: Antiinflammatory activity against LPS-stimulated NF-kappaB activated human HEK293 cells at 100 ug/ml pretreated for 4 hrs followed by challenge with LPS for 48 hrs by luciferase assay. Type of data set: functional, cell-based. The method in brief: as §1
In data set [6] the test system is HEK293. The experiment in a line: Antiinflammatory activity against LPS-stimulated NF-kappaB activated human HEK293 cells at 25 ug/ml pretreated for 4 hrs followed by challenge with LPS for 48 hrs by luciferase assay. Type of data set: functional, cell-based. The gist of the method: as §1
Data set [7] concerns RAW264.7. The experiment in a line: Cytotoxicity against LPS-stimulated mouse RAW264.7 cells assessed as cell viability upto 50 ug/mL for 4 hrs by MTT assay in presence of 0.01 to 1 ug/mL LPS measured after 24 hrs. Type of data set: cell-based. The method in brief: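 Viability of RAW 264.7 cells measured by MTT colorimetric assay after 24 h incubation with compounds. Compounds were tested up to 50 μg/mL alongside LPS at 0.01, 0.1 or 1 μg/mL, and at 100 μg/mL with 10 μg/mL LPS.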
(In general: Tetrazolium assays rely on reduction of a dye to a coloured formazan, in cell work by metabolically active cells.)

Data set [8] deals with RAW264.7. The experiment in a line: Cytotoxicity against LPS-stimulated mouse RAW264.7 cells assessed as decrease in cell viability upto 100 ug/mL for 4 hrs by MTT assay in presence of 10 ug/mL LPS measured after 24 hrs.
In data set [9] the test system is RAW264.7. The data set is described as follows: Antiinflammatory activity against LPS-stimulated mouse RAW264.7 cells assessed as inhibition of TNFalpha production at 0.5 to 50 ug/ml pretreated for 4 hrs followed by challenge with 1 ug/mL LPS for 48 hrs by ELISA relative to control. Type of data set: functional, cell-based. In general terms: In an ELISA, binding on a coated surface is turned into a signal by an enzyme label.

The test system of data set [10] is HEK293. The experiment in a line: Antiinflammatory activity against LPS-stimulated NF-kappaB activated human HEK293 cells at 12.5 ug/ml pretreated for 4 hrs followed by challenge with LPS for 48 hrs by luciferase assay. It is filed as functional, cell-based. The method in brief:
as §1

Data set [11] concerns RAW264.7. The experiment in a line: Antiinflammatory activity against LPS-stimulated mouse RAW264.7 cells assessed as inhibition of IL1-beta production at 0.5 to 50 ug/ml pretreated for 4 hrs followed by challenge with 1 ug/mL LPS for 48 hrs by ELISA relative to control. Type of data set: functional, cell-based.
Data set [12] concerns RAW264.7. The experiment in a line: Antiinflammatory activity against LPS-stimulated mouse RAW264.7 cells assessed as inhibition of IL-10 production at 0.5 to 50 ug/ml pretreated for 4 hrs followed by challenge with 1 ug/mL LPS for 48 hrs by ELISA relative to control. Type of data set: functional, cell-based.

Active and inactive are the calls of the source. No cut-off for these calls is given here.

Consider `CC1(C)CC[C@]2(C(=O)O)CC[C@]3(C)C(=C2C1)CC[C@@H]1[C@@]2(C)C[C@@H](O)[C@H](O)C(C)(C)[C@@H]2CC[C@]13C`, for which the inhibition result in the data set on RAW264.7 [1], with RAW264.7 [2], in the data set with RAW264.7 [9], in the data set with RAW264.7 [11] and in the data set on RAW264.7 [12] was “Active” in each case. The outcome with HEK293 [3], in the data set on HEK293 [4], with HEK293 [5], in the data set on HEK293 [6] and in the data set with HEK293 [10] was Active. Also, the values for the Activity result in the data set on RAW264.7 [7] and with RAW264.7 [8] were “Non-toxic” and “Toxic”, respectively.

For the molecule `C[C@]12CCC(=O)C=C1CC[C@@H]1[C@@H]2[C@@H](O)C[C@@]2(C)[C@H]1CC[C@]2(O)C(=O)CO`, the inhibition entry in the data set on RAW264.7 [1], with RAW264.7 [2], in the data set with RAW264.7 [9], with RAW264.7 [11] and in the data set on RAW264.7 [12] was “Active” each time.

Take `CC1(C)CC[C@]2(C(=O)O)CC[C@]3(C)C(=CC[C@@H]4[C@@]5(C)C[C@@H](O)[C@@H](O)[C@@](C)(CO)[C@@H]5CC[C@]43C)[C@@H]2C1`: the inhibition result with RAW264.7 [1], in the data set on RAW264.7 [2], in the data set on RAW264.7 [9], in the data set with RAW264.7 [11] and in the data set with RAW264.7 [12] was “Active” in each case. Further, the result with HEK293 [3], in the data set on HEK293 [4], in the data set on HEK293 [5], in the data set with HEK293 [6] and in the data set with HEK293 [10] was Active. The Activity result in the data set on RAW264.7 [7] is “Non-toxic”; in the data set on RAW264.7 [8], “Toxic”.

Consider `CC(=O)[C@H](C)CCC1=CC2=CC[C@@H]3[C@@]4(C)C[C@@H](O)[C@H](O)[C@@](C)(CO)[C@@H]4CC[C@@]3(C)[C@]2(C)CC1`, for which the inhibition entry in the data set on RAW264.7 [1], in the data set with RAW264.7 [2], with RAW264.7 [9], in the data set on RAW264.7 [11] and in the data set with RAW264.7 [12] was “Active” in each case. The outcome in the data set with HEK293 [3], in the data set with HEK293 [4], in the data set with HEK293 [5], in the data set with HEK293 [6] and in the data set with HEK293 [10] was Active. For the same molecule, the Activity entry with RAW264.7 [7] is listed as “Non-toxic”; with RAW264.7 [8], “Toxic”.

For `C[C@@H]1CC[C@]2(C(=O)O)CC[C@]3(C)C(=CC[C@@H]4[C@@]5(C)C[C@@H](O)[C@H](O)[C@@](C)(CO)[C@@H]5CC[C@]43C)[C@@H]2[C@]1(C)O`, the inhibition entry in the data set with RAW264.7 [1], in the data set with RAW264.7 [2], in the data set on RAW264.7 [9], with RAW264.7 [11] and in the data set on RAW264.7 [12] was “Active” each time. Besides, the result in the data set with HEK293 [3], with HEK293 [4], in the data set with HEK293 [5], in the data set on HEK293 [6] and with HEK293 [10] was Active. Also, the Activity result is on record as “Non-toxic” in the data set with RAW264.7 [7] and “Toxic” in the data set with RAW264.7 [8].

For the origin of these results see ChEMBL document CHEMBL1773051, “Anti-inflammatory triterpenes from the leaves of Rosa laevigata” (J Nat Prod, 2011).
